Columns and labels:
CCRF-CEM [1] = experiment: Inhibition of HIV-1 RF induced cytotoxicity in CEM cells; Inactive.; type: functional, cell-based
Method in brief: (§1)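 CEM cells at 5×10^3 per well were infected with HIV-1 RF at MOI 0.01, chosen to give complete cell killing by day 6. Five serial half-log dilutions starting at 100 μM were tested in triplicate. After 6 days at 37 °C, viability was read by XTT. IC50 is the minimum concentration inhibiting CPE by 50%, from semilog regression curve fitting.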

CCRF-CEM [2] = experiment: Compound was tested for antiviral activity by measuring its ability to inhibit HIV induced virus production in CEM cells; type: functional, Homo sapiens
[3] = test system: Human immunodeficiency virus type 1 (RF/HAT ISOLATE); experiment: Inhibition of HIV-1 RF viral production in MT-2 cells.; type: functional, Human immunodeficiency virus 1, MT2
MT2 [4] = experiment: Inhibition of HIV-1 RF induced cytotoxicity in MT-2 cells; Inactive.; type: functional, cell-based
Method in brief: (§2)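 MT-2 cells at 5×10^3 per well were infected with HIV-1 RF at MOI 0.005, chosen to give complete killing at 6 days. Triplicate wells received five half-log dilutions from 100 μM. After 6 days at 37 °C, XTT colorimetry gave viability. IC50 is the minimum concentration reducing CPE by 50%, calculated by semilog regression.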

CCRF-CEM [5] = experiment: Compound was tested for antiviral activity by measuring its ability to inhibit HIV induced cell killing in CEM cells; type: functional, cell-based; conditions: Homo sapiens; method in brief: as §1
MT2 [6] = experiment: Compound was tested for antiviral activity by measuring its ability to inhibit HIV induced virus production in MT-2 cells; NT indicates nontoxic uM; type: functional, cell-based
Method in brief: (§3)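 Cytotoxicity was measured in uninfected cells with drug, in CEM or MT-2 at 5×10^3 per well. There were five half-log dilutions up to 100 μM, the highest concentration, in triplicate. Cells were incubated 6 days at 37 °C and viability was read by XTT. TC25 is the minimum concentration cutting viability by 25%; NT means nontoxic up to 100 μM.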

CCRF-CEM [7] = experiment: Compound was tested for antiviral activity by measuring its ability to inhibit HIV induced virus production in CEM cells; NT indicates nontoxic uM; type: functional, cell-based; conditions: Homo sapiens; method in brief: as §3
MT2 [8] = experiment: Compound was tested for antiviral activity by measuring its ability to inhibit HIV induced cell killing in MT-2 cells; type: functional, cell-based; conditions: Homo sapiens; method in brief: as §2

SMILES	IC50 (CCRF-CEM [1])	TC25 (CCRF-CEM [2]) [µM]	TC25 [3] [µM]	IC50 (MT2 [4])	IC50 (CCRF-CEM [5]) [µM]	TC25 (MT2 [6]; Homo sapiens)	TC25 (CCRF-CEM [7])	IC50 (MT2 [8]) [µM]	TC25 (MT2 [6])	NT (MT2 [6])
O=C1NC(=O)C(CSCc2ccc(Br)cc2)(CSCc2ccc(Br)cc2)N1	Nontoxic up to 100uM	16	7	Nontoxic up to 100uM						
O=C1NC(=O)C(CSCC2CCCCC2)(CSCC2CCCCC2)N1	Nontoxic up to 100uM	8	12	Nontoxic up to 100uM						
COc1ccc(CSCC2(CSCc3ccc(OC)cc3)NC(=O)NC2=O)cc1		6	6	Nontoxic up to 100uM	23					
O=C1NC(=O)C(CSCCO)(CSCc2ccccc2)N1 (configuration not stated)	Nontoxic up to 100uM			Nontoxic up to 100uM		Nontoxic up to 100uM	Nontoxic up to 100uM			
O=C1NC(=O)C(CSc2ccccc2)(CSc2ccccc2)N1	Nontoxic up to 100uM	64	50							
O=C1NC(=O)C(COCc2ccccc2)(COCc2ccccc2)N1	Nontoxic up to 100uM	>100	87	Nontoxic up to 100uM						
O=C1NC(=O)C(CSCc2ccc([N+](=O)[O-])cc2)(CSCc2ccc([N+](=O)[O-])cc2)N1		9	5	Nontoxic up to 100uM	19					
O=C1NC(=O)C(CSCc2ccccc2)(CSCc2ccccc2)N1	Nontoxic up to 100uM						Nontoxic up to 100uM	17	Nontoxic up to 100uM	
O=C1NC(=O)C(CSC(=O)c2ccccc2)(CSC(=O)c2ccccc2)N1		31	5	Nontoxic up to 100uM	7					
O=C1NC(=O)C(CSc2ccncc2)(CSc2ccncc2)N1	Nontoxic up to 100uM			Nontoxic up to 100uM			Nontoxic up to 100uM			Nontoxic up to 100uM
O=C1NC(=O)C(CS)(CS)N1		3	0.8	Nontoxic up to 100uM	0.6					
NC(CSCc1ccccc1)(CSCc1ccccc1)C(=O)O	Nontoxic up to 100uM		60	Nontoxic up to 100uM			Nontoxic up to 100uM			
O=C1NC(=O)C(CSCc2ccccc2)N1 (configuration not stated)	Nontoxic up to 100uM	5	2							
O=C1NC(=O)C(CS)(CSCc2ccccc2)N1 (configuration not stated)	Nontoxic up to 100uM	34	50							
N#Cc1ccc(CSCC2(CSCc3ccc(C#N)cc3)NC(=O)NC2=O)cc1		15	8	Nontoxic up to 100uM	25					
O=C1NC(=O)C(CSCc2cccnc2)(CSCc2cccnc2)N1	Nontoxic up to 100uM			Nontoxic up to 100uM		Nontoxic up to 100uM	Nontoxic up to 100uM			
S=C1NC(=S)C(CSCc2ccccc2)(CSCc2ccccc2)N1	Nontoxic up to 100uM	16	16							
O=C1NC(=O)C(CSCc2ccc(C(=O)O)cc2)(CSCc2ccc(C(=O)O)cc2)N1	Nontoxic up to 100uM			Nontoxic up to 100uM			Nontoxic up to 100uM		Nontoxic up to 100uM	
COC(=O)c1ccc(CSCC2(CSCc3ccc(C(=O)OC)cc3)NC(=O)NC2=O)cc1	Nontoxic up to 100uM	25	10	Nontoxic up to 100uM						
O=C1NC(=O)C(CSCc2ccccn2)(CSCc2ccccn2)N1	Nontoxic up to 100uM					Nontoxic up to 100uM	Nontoxic up to 100uM	81		
Nc1ccc(CSCC2(CSCc3ccc(N)cc3)NC(=O)NC2=O)cc1			16		88		Nontoxic up to 100uM	6		
O=C1NC(=O)C(CSCc2ccncc2)(CSCc2ccncc2)N1			45	Nontoxic up to 100uM	53		Nontoxic up to 100uM			
O=C1NC(=O)C(CSCc2cccc3ccccc23)(CSCc2cccc3ccccc23)N1	Nontoxic up to 100uM			Nontoxic up to 100uM		Nontoxic up to 100uM	Nontoxic up to 100uM			
O=C1NC(=O)C(CSCc2cccs2)(CSCc2cccs2)N1	Nontoxic up to 100uM		17	Nontoxic up to 100uM			Nontoxic up to 100uM			
